According to ChEMBL document CHEMBL1275442, “Pharmacokinetics and tissue distribution of anidulafungin in rats” (Antimicrob Agents Chemother, 2008):

Key:
[1] = tested on: Lung; test: Drug level in Long Evans rat lung assessed as radioactivity per gram of tissue at 5 mg/kg, iv administered as single bolus dose measured 72 hrs postdose by autoradiography; assay type: ADME, organism-based; design: dose 5 mg/kg, route intravenous; conditions: in vivo
Method in brief: (§1)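 Male pigmented Long Evans (HsdBlu:LE) rats, 7.5 weeks old, 202 to 217 g, single iv [¹⁴C]anidulafungin; one rat per sampling time. Euthanized by isoflurane and cardiac-puncture exsanguination. Sagittal whole-body sections quantified by phosphorimaging autoradiography, single samples corrected for section thickness across multiple sections per tissue. Concentrations (μg eq/g drug-derived radioactivity) interpolated from least-squares standard curves per scan.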

[2] = tested on: Kidney; test: Drug level in Long Evans rat kidney assessed as low disposition of radioactivity per gram of tissue at 5 mg/kg, iv administered as single bolus dose measured 72 hrs postdose by autoradiography; assay type: ADME, organism-based; design: dose 5 mg/kg, route intravenous; conditions: in vivo; method in brief: as §1
[3] = tested on: Cerebrum; test: Drug level in Long Evans rat cerebrum assessed as radioactivity per gram of tissue at 5 mg/kg, iv administered as single bolus dose measured 72 hrs postdose by autoradiography; assay type: ADME, organism-based; design: dose 5 mg/kg, route intravenous; conditions: in vivo; method in brief: as §1
[4] = Cmax in F344 rat liver at 5 mg/kg, iv administered as single bolus dose after 5 min by HPLC method; assay type: ADME, organism-based; design: dose 5 mg/kg, route intravenous
Method in brief: (§2)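 Male F344 rats, 10–11 weeks, 223.6–243.8 g, given one IV dose of [¹⁴C]anidulafungin, 5 mg/kg, over about 5 min. Tissues and blood sampled at 0.083–72 h (n = 3 rats per time). Parent drug measured by HPLC; LLOQ/ULOQ were 20/5,120 ng/ml for plasma and 220/56,320 ng/g for tissue. Noncompartmental parameters taken from the composite mean profile.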

[5] = tested on: Cerebrospinal fluid; test: AUC (0 to infinity) in F344 rat cerebrospinal fluid assessed as total compound-derived radioactivity per gram of tissue at 5 mg/kg, iv administered as single bolus dose […]; assay type: ADME, organism-based; design: time infinity, dose 5 mg/kg, route intravenous; conditions: in vivo
Method in brief: (§3)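 Same F344 study: single 5 mg/kg IV [¹⁴C]anidulafungin given over about 5 min. Total drug-derived radioactivity (parent plus metabolites) counted by liquid scintillation, in […]. Noncompartmental analysis of the composite mean profile.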

[6] = tested on: Blood; test: AUC (0 to infinity) in F344 rat blood assessed as total compound-derived radioactivity per gram of tissue at 5 mg/kg, iv administered as single bolus dose […]; assay type: ADME, organism-based; design: dose 5 mg/kg, route intravenous, time infinity; conditions: in vivo; method in brief: as §3
[7] = tested on: Liver; test: Drug level in Long Evans rat liver assessed as high disposition of radioactivity per gram of tissue at 5 mg/kg, iv administered as single bolus dose measured 24 hrs postdose by autoradiography; assay type: ADME, organism-based; design: dose 5 mg/kg, route intravenous; conditions: in vivo; method in brief: as §1
[8] = tested on: Muscle tissue; test: Drug level in Long Evans rat muscle assessed as radioactivity per gram of tissue at 5 mg/kg, iv administered as single bolus dose measured 24 hrs postdose by autoradiography; assay type: ADME, organism-based; design: dose 5 mg/kg, route intravenous; conditions: in vivo
Method in brief: (§4)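 Male pigmented Long Evans (HsdBlu:LE) rats, 7.5 weeks old and 202 to 217 g, got a single iv dose of [14C]anidulafungin at 5 mg/kg. One rat per time point (0.5, 6, 12, 24, 72, 168 h) was euthanised by isoflurane and cardiac-puncture exsanguination. Sagittal whole-body sections were quantified by phosphorimaging. Samples were thickness-corrected, and concentrations (μg eq/g) were interpolated from least-squares standard curves.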

[9] = tested on: Zone of skin; test: Cmax in F344 rat skin assessed as total compound-derived radioactivity per gram of tissue at 5 mg/kg, iv administered as single bolus dose […]; assay type: ADME, organism-based; design: dose 5 mg/kg, route intravenous; conditions: in vivo; method in brief: as §3
[10] = Cmax in F344 rat muscle at 5 mg/kg, iv administered as single bolus dose after 30 min by HPLC method; assay type: ADME, organism-based, Muscle tissue; design: dose 5 mg/kg, route intravenous; method in brief: as §2
[11] = tested on: Kidney; test: Half life in F344 rat kidney assessed as total compound-derived radioactivity at 5 mg/kg, iv administered as single bolus dose […]; assay type: ADME, organism-based; design: dose 5 mg/kg, route intravenous; conditions: in vivo
Method in brief: (§5)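 Male F344 rats, 10 to 11 weeks old and 223.6 to 243.8 g, got one iv dose of [14C]anidulafungin at 5 mg/kg over about 5 min. Blood, CSF, kidney, liver, lung, quadriceps, spleen and skin were sampled predose and at 0.083 to 72 h, 3 rats per time. Total radioactivity (parent plus metabolites) was measured by liquid scintillation counting. Parameters were noncompartmental, from a composite mean profile.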

[12] = tested on: Cerebrospinal fluid; test: Drug level in Long Evans rat cerebrospinal fluid assessed as radioactivity per gram of tissue at 5 mg/kg, iv administered as single bolus dose measured 0.5 hrs postdose by autoradiography; assay type: ADME, organism-based; design: dose 5 mg/kg, route intravenous; conditions: in vivo; method in brief: as §1
[13] = tested on: Cerebrospinal fluid; test: Drug level in Long Evans rat cerebrospinal fluid assessed as radioactivity per gram of tissue at 5 mg/kg, iv administered as single bolus dose measured 72 hrs postdose by autoradiography; assay type: ADME, organism-based; design: dose 5 mg/kg, route intravenous; conditions: in vivo; method in brief: as §1
[14] = Drug level in Long Evans rat eye assessed as radioactivity per gram of tissue at 5 mg/kg, iv administered as single bolus dose measured 168 hrs postdose by autoradiography; assay type: ADME, organism-based; design: dose 5 mg/kg, route intravenous; conditions: in vivo; method in brief: as §1
[15] = tested on: Liver; test: Drug level in Long Evans rat liver assessed as high disposition of radioactivity per gram of tissue at 5 mg/kg, iv administered as single bolus dose measured 0.5 hrs postdose by autoradiography; assay type: ADME, organism-based; design: dose 5 mg/kg, route intravenous; conditions: in vivo; method in brief: as §1
[16] = tested on: Kidney; test: AUC (0 to 24 hrs) in F344 rat kidney at 5 mg/kg, iv administered as single bolus dose; assay type: ADME, organism-based; design: time < 24 hr, dose 5 mg/kg, route intravenous; conditions: in vivo; method in brief: as §2
[17] = tested on: Muscle tissue; test: Cmax in F344 rat muscle assessed as total compound-derived radioactivity per gram of tissue at 5 mg/kg, iv administered as single bolus dose […]; assay type: ADME, organism-based; design: dose 5 mg/kg, route intravenous; conditions: in vivo; method in brief: as §3
[18] = tested on: Lung; test: Drug level in Long Evans rat lung assessed as radioactivity per gram of tissue at 5 mg/kg, iv administered as single bolus dose measured 12 hrs postdose by autoradiography; assay type: ADME, organism-based; design: dose 5 mg/kg, route intravenous; conditions: in vivo; method in brief: as §1
[19] = tested on: Spleen; test: Drug level in Long Evans rat spleen assessed as radioactivity per gram of tissue at 5 mg/kg, iv administered as single bolus dose measured 12 hrs postdose by autoradiography; assay type: ADME, organism-based; design: dose 5 mg/kg, route intravenous; conditions: in vivo; method in brief: as §4
[20] = tested on: Zone of skin; test: Half life in F344 rat skin assessed as total compound-derived radioactivity at 5 mg/kg, iv administered as single bolus dose […]; assay type: ADME, organism-based; design: dose 5 mg/kg, route intravenous; conditions: in vivo; method in brief: as §5
[21] = tested on: Cerebrospinal fluid; test: AUC (0 to 24 hrs) in F344 rat cerebrospinal fluid assessed as total compound-derived radioactivity per gram of tissue at 5 mg/kg, iv administered as single bolus dose […]; assay type: ADME, organism-based; design: time < 24 hr, dose 5 mg/kg, route intravenous; conditions: in vivo; method in brief: as §3
[22] = tested on: Zone of skin; test: Drug level in Long Evans rat skin assessed as radioactivity per gram of tissue at 5 mg/kg, iv administered as single bolus dose measured 6 hrs postdose by autoradiography; assay type: ADME, organism-based; design: dose 5 mg/kg, route intravenous; conditions: in vivo; method in brief: as §4
[23] = tested on: Liver; test: Drug level in Long Evans rat liver assessed as high disposition of radioactivity per gram of tissue at 5 mg/kg, iv administered as single bolus dose measured 12 hrs postdose by autoradiography; assay type: ADME, organism-based; design: dose 5 mg/kg, route intravenous; conditions: in vivo; method in brief: as §1
[24] = tested on: Muscle tissue; test: AUC (0 to infinity) in F344 rat muscle at 5 mg/kg, iv administered as single bolus dose; assay type: ADME, organism-based; design: dose 5 mg/kg, route intravenous, time infinity; conditions: in vivo; method in brief: as §2
[25] = tested on: Zone of skin; test: Drug level in Long Evans rat skin assessed as radioactivity per gram of tissue at 5 mg/kg, iv administered as single bolus dose measured 72 hrs postdose by autoradiography; assay type: ADME, organism-based; design: dose 5 mg/kg, route intravenous; conditions: in vivo; method in brief: as §4
[26] = tested on: Lung; test: AUC (0 to 24 hrs) in F344 rat lung assessed as total compound-derived radioactivity per gram of tissue at 5 mg/kg, iv administered as single bolus dose […]; assay type: ADME, organism-based; design: time < 24 hr, dose 5 mg/kg, route intravenous; conditions: in vivo; method in brief: as §3
[27] = tested on: Lung; test: AUC (0 to infinity) in F344 rat lung assessed as total compound-derived radioactivity per gram of tissue at 5 mg/kg, iv administered as single bolus dose […]; assay type: ADME, organism-based; design: dose 5 mg/kg, route intravenous, time infinity; conditions: in vivo; method in brief: as §3
[28] = tested on: Liver; test: Drug level in Long Evans rat liver assessed as low disposition of radioactivity per gram of tissue at 5 mg/kg, iv administered as single bolus dose measured 24 hrs postdose by autoradiography; assay type: ADME, organism-based; design: dose 5 mg/kg, route intravenous; conditions: in vivo; method in brief: as §1

CCCCCOc1ccc(-c2ccc(-c3ccc([14C](=O)N[C@H]4C[C@@H](O)[C@@H](O)NC(=O)[C@@H]5[C@@H](O)[C@@H](C)CN5C(=O)[C@H]([C@@H](C)O)NC(=O)[C@H]([C@H](O)[C@@H](O)c5ccc(O)cc5)NC(=O)[C@@H]5C[C@@H](O)CN5C(=O)[C@H]([C@@H](C)O)NC4=O)cc3)cc2)cc1 [14C-ANIDULAFUNGIN]
Drug uptake [1]: 4.24 ugequiv | Drug uptake [2]: 1.97 ugequiv | Drug uptake [3]: 0.47 ugequiv | Cmax [4]: 15900 ng/g | AUC [5]: 0.95 ugequiv.hr/g | AUC [6]: 243.62 ugequiv.hr/g | Drug uptake [7]: 29.63 ugequiv | Drug uptake [8]: 1.17 ugequiv | Cmax [9]: 5.4 ugequiv/g | Cmax [10]: 3840 ng/g | t1/2 [11]: 48.5 h | Drug uptake [12]: 5.51 ugequiv | Drug uptake [13]: 3.37 ugequiv | Drug uptake [14]: 0.6 ugequiv | Drug uptake [15]: 11.79 ugequiv | AUC [16]: 517.32 µg·h/g | Cmax [17]: 4.16 ugequiv/g | Drug uptake [18]: 5.64 ugequiv | Drug uptake [19]: 11.48 ugequiv | t1/2 [20]: 56.6 h | AUC [21]: 0.61 ugequiv.hr/g | Drug uptake [22]: 5.39 ugequiv | Drug uptake [23]: 25.01 ugequiv | AUC [24]: 57.35 µg·h/g | Drug uptake [25]: 4.04 ugequiv | AUC [26]: 934.92 ugequiv.hr/g | AUC [27]: 1341.95 ugequiv.hr/g | Drug uptake [28]: 14.7 ugequiv
